Several values for one entry are separate records, joined by “and”; a condition that tells them apart may be missing. Equal values may be shown once.
Test system: U2OS
Experiment: Multiplex assay against U2OS
Type: toxicity, cell-based
Conditions: human
Method in brief: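 Values for tubulin, mitochondrial-mass and membrane-permeability phenotypes are per cents of cells with healthy nuclei. These cells were identified by CellPathfinder machine-learning gating of live cells that had been stained at seeding with Hoechst33342, BioTracker Green Microtubule Cytoskeleton Dye, MitoTracker Red and Annexin V Alexa Fluor 680 and imaged on a CQ1 microscope at 37°C and 5% CO2 after compound addition. The gating first set Hoechst high-intensity objects apart from normal cells, then split normal cells into healthy, pyknosed or fragmented nuclei, and pyknosed cells into mitotic or apoptotic.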

[1] = 12 h, 1 µM, compound concentration 1 uM
[2] = 12 h, 10 µM, compound concentration 10 uM
[3] = 24 h, 1 µM, compound concentration 1 uM
[4] = 24 h, 10 µM, compound concentration 10 uM
[5] = 48 h, 1 µM, compound concentration 1 uM
[6] = 48 h, 10 µM, compound concentration 10 uM

## C[C@H](NC(=O)CNC(=O)c1cccc(Cl)c1)c1ccccc1
[1]
  Population Apoptotic (%): 78% and 71%
  Population Fragmented Nuclei (%): 26% and 20%
  Population Healthy Nuclei (%): 61% and 68%
  Population Hoechst High Intensity Objects (%): 3%
  Population Membrane Permeable-Phenotype (%): 6% and 8%
  Population Mitochondria Different-Phenotype (%): 4% and 2%
  Population Mitotic Cells (%): 21% and 28%
  Population Normal (%): 96%
  Population Pyknosed Nuclei (%): 12% and 11%
  Population Tubulin-Different-Phenotype (%): 2%
  Total Cell Count: 242 and 124
[2]
  Population Apoptotic (%): 68% and 66%
  Population Fragmented Nuclei (%): 24% and 13%
  Population Healthy Nuclei (%): 63% and 82%
  Population Hoechst High Intensity Objects (%): 2% and 0%
  Population Membrane Permeable-Phenotype (%): 9% and 2%
  Population Mitochondria Different-Phenotype (%): 3%
  Population Mitotic Cells (%): 31% and 33%
  Population Normal (%): 97% and 100%
  Population Pyknosed Nuclei (%): 11% and 4%
  Population Tubulin-Different-Phenotype (%): 4% and 2%
  Total Cell Count: 198 and 150
[3]
  Population Apoptotic (%): 79% and 88%
  Population Fragmented Nuclei (%): 19%
  Population Healthy Nuclei (%): 71% and 69%
  Population Hoechst High Intensity Objects (%): 2%
  Population Membrane Permeable-Phenotype (%): 7% and 4%
  Population Mitochondria Different-Phenotype (%): 2% and 4%
  Population Mitotic Cells (%): 20% and 11%
  Population Normal (%): 97%
  Population Pyknosed Nuclei (%): 8% and 10%
  Population Tubulin-Different-Phenotype (%): 2% and 0%
  Total Cell Count: 275 and 168
[4]
  Population Apoptotic (%): 90% and 71%
  Population Fragmented Nuclei (%): 24% and 12%
  Population Healthy Nuclei (%): 61% and 83%
  Population Hoechst High Intensity Objects (%): 1%
  Population Membrane Permeable-Phenotype (%): 6% and 4%
  Population Mitochondria Different-Phenotype (%): 4% and 2%
  Population Normal (%): 98%
  Population Pyknosed Nuclei (%): 13% and 3%
  Population Tubulin-Different-Phenotype (%): 2% and 3%
  Total Cell Count: 239 and 189
[5]
  Population Apoptotic (%): 74% and 100%
  Population Fragmented Nuclei (%): 18% and 17%
  Population Healthy Nuclei (%): 71% and 70%
  Population Hoechst High Intensity Objects (%): 3% and 2%
  Population Membrane Permeable-Phenotype (%): 6% and 4%
  Population Mitochondria Different-Phenotype (%): 3%
  Population Mitotic Cells (%): 25% and 0%
  Population Normal (%): 96% and 97%
  Population Pyknosed Nuclei (%): 10% and 11%
  Population Tubulin-Different-Phenotype (%): 1% and 2%
  Total Cell Count: 401 and 205
[6]
  Population Apoptotic (%): 81% and 100%
  Population Fragmented Nuclei (%): 19% and 12%
  Population Healthy Nuclei (%): 73% and 80%
  Population Hoechst High Intensity Objects (%): 2% and 1%
  Population Membrane Permeable-Phenotype (%): 6% and 4%
  Population Mitochondria Different-Phenotype (%): 2% and 1%
  Population Mitotic Cells (%): 18% and 0%
  Population Normal (%): 97% and 98%
  Population Pyknosed Nuclei (%): 7%
  Population Tubulin-Different-Phenotype (%): 4% and 1%
  Total Cell Count: 311 and 279

## CN1[C@@H](CC(=O)c2ccccc2)CCC[C@H]1C[C@H](O)c1ccccc1.Cl [LOBELINE HYDROCHLORIDE]
[1]
  Population Apoptotic (%): 43.24% and 34.78%
  Population Fragmented Nuclei (%): 1.42% and 2.51%
  Population Healthy Nuclei (%): 88.07% and 85.93%
  Population Hoechst High Intensity Objects (%): 0%
  Population Membrane Permeable-Phenotype (%): 0.97% and 2.34%
  Population Mitochondria Different-Phenotype (%): 0% and 6.43%
  Population Mitotic Cells (%): 56.76% and 65.22%
  Population Normal (%): 100%
  Population Pyknosed Nuclei (%): 10.51% and 11.56%
  Population Tubulin-Different-Phenotype (%): 0.65% and 0.58%
  Total Cell Count: 352 and 199
[2]
  Population Apoptotic (%): 42.42% and 20%
  Population Fragmented Nuclei (%): 1.15% and 1.84%
  Population Healthy Nuclei (%): 91.26% and 82.82%
  Population Hoechst High Intensity Objects (%): 0%
  Population Membrane Permeable-Phenotype (%): 1.76% and 8.15%
  Population Mitotic Cells (%): 57.58% and 80%
  Population Normal (%): 100%
  Population Pyknosed Nuclei (%): 7.59% and 15.34%
  Population Tubulin-Different-Phenotype (%): 4.03% and 5.19%
  Total Cell Count: 435 and 163
[3]
  Population Apoptotic (%): 44.64% and 46.88%
  Population Fragmented Nuclei (%): 0.81% and 1.97%
  Population Healthy Nuclei (%): 87.88% and 85.43%
  Population Hoechst High Intensity Objects (%): 0%
  Population Membrane Permeable-Phenotype (%): 0.46% and 2.76%
  Population Mitochondria Different-Phenotype (%): 0% and 6.91%
  Population Mitotic Cells (%): 55.36% and 53.12%
  Population Normal (%): 100%
  Population Pyknosed Nuclei (%): 11.31% and 12.6%
  Population Tubulin-Different-Phenotype (%): 0.69% and 0.92%
  Total Cell Count: 495 and 254
[4]
  Population Apoptotic (%): 28.79% and 39.39%
  Population Fragmented Nuclei (%): 0.84% and 0.51%
  Population Healthy Nuclei (%): 88.01% and 82.74%
  Population Hoechst High Intensity Objects (%): 0%
  Population Membrane Permeable-Phenotype (%): 0.96% and 1.23%
  Population Mitotic Cells (%): 71.21% and 60.61%
  Population Normal (%): 100%
  Population Pyknosed Nuclei (%): 11.15% and 16.75%
  Population Tubulin-Different-Phenotype (%): 2.11% and 2.45%
[5]
  Population Apoptotic (%): 42.67% and 32.61%
  Population Fragmented Nuclei (%): 2.46% and 2.85%
  Population Healthy Nuclei (%): 89.17% and 86.22%
  Population Hoechst High Intensity Objects (%): 0%
  Population Membrane Permeable-Phenotype (%): 0.75% and 0.83%
  Population Mitochondria Different-Phenotype (%): 0.13% and 5.79%
  Population Mitotic Cells (%): 57.33% and 67.39%
  Population Normal (%): 100%
  Population Pyknosed Nuclei (%): 8.37% and 10.93%
  Population Tubulin-Different-Phenotype (%): 1.25% and 0.55%
  Total Cell Count: 896 and 421
[6]
  Population Apoptotic (%): 41.41% and 48.72%
  Population Fragmented Nuclei (%): 1.94% and 1.9%
  Population Healthy Nuclei (%): 88.91% and 85.76%
  Population Hoechst High Intensity Objects (%): 0%
  Population Membrane Permeable-Phenotype (%): 1.66% and 1.85%
  Population Mitochondria Different-Phenotype (%): 0.31% and 8.86%
  Population Mitotic Cells (%): 58.59% and 51.28%
  Population Normal (%): 100%
  Population Pyknosed Nuclei (%): 9.15% and 12.34%
  Population Tubulin-Different-Phenotype (%): 1.77% and 2.21%
